In ChEMBL document CHEMBL3822391, “Synthesis and Biological Evaluation of Vitamin D3 Metabolite 20S,23S-Dihydroxyvitamin D3 and Its 23R Epimer” (J Med Chem, 2016):
The source made the active and inactive calls. The rule behind the calls is not given here.

What was measured:
Vitamin D3 receptor [1] = target: T1, Vitamin D3 receptor (Homo sapiens, UniProt P11473); experiment: Activation of VDR in human HaCaT cells expressing lentiviral VDRE-luciferase vector assessed as VDRE-mediated transcriptional activity measured after 24 hrs by luciferase transcriptional reporter assay; type: cell-based
T1 sequence (P11473 whole entry): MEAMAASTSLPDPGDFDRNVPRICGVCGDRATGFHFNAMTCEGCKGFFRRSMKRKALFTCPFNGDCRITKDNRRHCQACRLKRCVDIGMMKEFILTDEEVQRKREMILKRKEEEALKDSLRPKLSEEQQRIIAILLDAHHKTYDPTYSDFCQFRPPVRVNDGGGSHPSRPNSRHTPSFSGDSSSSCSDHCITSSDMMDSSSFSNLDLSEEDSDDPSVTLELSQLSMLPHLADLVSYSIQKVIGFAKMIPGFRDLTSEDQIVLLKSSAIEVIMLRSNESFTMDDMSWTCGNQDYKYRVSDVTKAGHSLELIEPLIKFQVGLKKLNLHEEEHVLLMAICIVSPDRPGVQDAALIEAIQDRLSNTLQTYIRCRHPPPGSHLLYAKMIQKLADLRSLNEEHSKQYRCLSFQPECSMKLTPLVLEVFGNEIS

Vitamin D3 receptor [2] = target: T1, Vitamin D3 receptor; experiment: Activation of VDR in human Caco2 cells expressing lentiviral VDRE-luciferase vector assessed as VDRE-mediated transcriptional activity measured after 24 hrs by luciferase transcriptional reporter assay; type: cell-based, Caco-2
Vitamin D3 receptor [3] = target: T1, Vitamin D3 receptor; experiment: Activation of VDR in human Jurkat cells expressing lentiviral VDRE-luciferase vector assessed as VDRE-mediated transcriptional activity measured after 24 hrs by luciferase transcriptional reporter assay; type: cell-based
[4] = Antiinflammatory activity in DBA/1 mouse splenocytes assessed as upregulation of LAIR1 level by measuring mean fluorescence intensity at 100 nM by flow cytometry (reference value: 766 +/- 22 au); type: functional, cell-based; details: Splenocyte
Method in brief: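 Splenocytes from DBA/1 mice were cultured in EMEM with 9% charcoal-stripped FBS and treated overnight at 10^-7 M, with an ethanol vehicle control. Cells were stained with fluorochrome anti-CD4 and anti-LAIR1. LAIR1 mean fluorescence was read by multiparameter flow cytometry, gated on CD4 cells.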

[5] = Growth inhibition of human SK-MEL-188 cells measured after 48 hrs by MTS/PMS assay; type: functional; details: SK-MEL-188, 48 h
[6] = target: T2, 25-hydroxyvitamin D-1 alpha hydroxylase, mitochondrial (Mus musculus, UniProt O35084); experiment: Activity of mouse CYP27B1 assessed as compound hydroxylation measured per mol of phospholipid after 3 mins by HPLC; type: ADME; details: 0.05 h
T2 sequence (O35084 whole entry): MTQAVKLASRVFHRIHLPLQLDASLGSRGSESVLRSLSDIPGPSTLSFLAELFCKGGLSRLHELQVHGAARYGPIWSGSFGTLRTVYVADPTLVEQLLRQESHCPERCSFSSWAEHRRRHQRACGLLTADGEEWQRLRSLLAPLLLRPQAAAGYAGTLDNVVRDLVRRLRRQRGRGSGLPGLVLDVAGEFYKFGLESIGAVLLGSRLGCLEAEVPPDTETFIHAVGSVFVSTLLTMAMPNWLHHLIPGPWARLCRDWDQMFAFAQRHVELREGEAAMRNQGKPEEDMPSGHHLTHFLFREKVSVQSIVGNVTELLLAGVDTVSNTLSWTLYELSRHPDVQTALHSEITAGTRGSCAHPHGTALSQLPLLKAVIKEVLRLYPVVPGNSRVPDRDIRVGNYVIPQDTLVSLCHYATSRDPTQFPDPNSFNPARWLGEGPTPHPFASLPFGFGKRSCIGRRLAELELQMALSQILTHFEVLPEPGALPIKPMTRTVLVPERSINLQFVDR
Method in brief: (§1)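 Substrate was incorporated into phospholipid vesicles at 0.0025–0.07 mol/mol PL and incubated 3 min with 0.1 µM mouse CYP27B1. Product was quantified by HPLC. Km and kcat came from a Michaelis–Menten fit, given as mean ± standard error of the curve fit.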

[7] = target: T2, 25-hydroxyvitamin D-1 alpha hydroxylase, mitochondrial; experiment: Ratio of Kcat to Km for mouse CYP27B1 measured per mol of phospholipid after 3 mins by HPLC; type: ADME; details: 0.05 h; method in brief: as §1
[8] = target: T3, Vitamin D3 receptor (Homo sapiens) (UniProt P11473); experiment: Activation of VDR in human Caco2 cells expressing lentiviral VDRE-luciferase vector assessed as VDRE-mediated transcriptional activity up to 1000 nM measured after 24 hrs by luciferase transcriptional reporter assay; type: cell-based; details: Caco-2
T3 sequence (whole entry): T1 sequence (P11473 whole entry)
Method in brief: (§2)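 Cells carry a lentiviral VDRE-luciferase reporter and were selected for 1 week with an extra 1.0 µg/mL puromycin. Growth media: Caco-2 in DMEM with 10% FBS; HaCaT in the same with 5% FBS; Jurkat in RPMI 1640 with 10% FBS. Cells were plated in FBS-free medium for 24 h, then given serial concentrations (final DMSO 0.1%) for 24 h. ONE-Glo luminescence was read after 5 min at room temperature. Triplicates.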

[9] = target: T3, Vitamin D3 receptor (Homo sapiens); experiment: Activation of VDR in human HaCaT cells expressing lentiviral VDRE-luciferase vector assessed as VDRE-mediated transcriptional activity up to 1000 nM measured after 24 hrs by luciferase transcriptional reporter assay; type: cell-based; method in brief: as §2
[10] = target: T3, Vitamin D3 receptor (Homo sapiens); experiment: Activation of VDR in human Jurkat cells expressing lentiviral VDRE-luciferase vector assessed as VDRE-mediated transcriptional activity up to 1000 nM measured after 24 hrs by luciferase transcriptional reporter assay; type: cell-based; method in brief: as §2

Question: Which results are given for `C=C1/C(=C\C=C2/CCC[C@@]3(C)[C@H]2CC[C@@H]3[C@@](C)(O)C[C@H](O)CC(C)C)C[C@@H](O)C[C@@H]1O`?
Answer: EC50 (Vitamin D3 receptor [1]): 117 nM; EC50 (Vitamin D3 receptor [2]): 172 nM; EC50 (Vitamin D3 receptor [3]): 30.6 nM; Flu intensity [4]: 1480 a.u.; IC50 [5]: 0.01 nM

Question: What does the source list for `C=C1/C(=C\C=C2/CCC[C@]3(C)[C@@H]([C@H](C)OCCC(C)(C)O)CC[C@@H]23)C[C@@H](O)C[C@@H]1O` [MAXACALCITOL]?
Answer: EC50 (Vitamin D3 receptor [1]): 160 nM; EC50 (Vitamin D3 receptor [2]): 144 nM; EC50 (Vitamin D3 receptor [3]): 0.855 nM; Flu intensity [4]: 1480 a.u.

Question: With `C=C1/C(=C\C=C2/CCC[C@]3(C)[C@@H]([C@H](C)CCCC(C)(C)O)CC[C@@H]23)C[C@@H](O)C[C@@H]1O` as the compound, how does the Flu intensity [4] read?
Answer: 1360 a.u.

Question: With `C=C1CC[C@H](O)C/C1=C/C=C1\CCC[C@@]2(C)[C@H]1CC[C@@H]2[C@@](C)(O)C[C@@H](O)CC(C)C` as the compound, how does the Km [6] read?
Answer: 5.2 ×10⁻³ mol/mol

Question: And the Kcat/Km [7]?
Answer: 4731

Question: What about the Flu intensity [4] of the same compound?
Answer: 1480 a.u.

Question: What about the IC50 [5] of the same compound?
Answer: 0.01 nM

Question: And the Activity [8]?
Answer: inactive

Question: And the Activity [9]?
Answer: inactive

Question: What about the Activity [10] of the same compound?
Answer: inactive

Question: Which EC50 (Vitamin D3 receptor [1]) does the source give for `C=C1/C(=C\C=C2/CCC[C@@]3(C)[C@H]2CC[C@@H]3[C@@](C)(O)C[C@@H](O)CC(C)C)C[C@@H](O)C[C@@H]1O` here?
Answer: 175 nM

Question: And the EC50 (Vitamin D3 receptor [2])?
Answer: 241 nM

Question: What about the EC50 (Vitamin D3 receptor [3]) of the same compound?
Answer: 203 nM

Question: What about the Flu intensity [4] of the same compound?
Answer: 1480 a.u.

Question: What about the IC50 [5] of the same compound?
Answer: 0.01 nM

Question: With `C=C1CC[C@H](O)C/C1=C/C=C1\CCC[C@@]2(C)[C@H]1CC[C@@H]2[C@@](C)(O)C[C@H](O)CC(C)C` as the compound, how does the Km [6] read?
Answer: 2.3 ×10⁻³ mol/mol

Question: What about the Kcat/Km [7] of the same compound?
Answer: 5087

Question: And the EC50 (Vitamin D3 receptor [1])?
Answer: 484 nM

Question: What about the EC50 (Vitamin D3 receptor [2]) of the same compound?
Answer: 562 nM

Question: And the EC50 (Vitamin D3 receptor [3])?
Answer: 653 nM

Question: What about the Flu intensity [4] of the same compound?
Answer: 1480 a.u.

Question: What about the IC50 [5] of the same compound?
Answer: 0.01 nM
